Measured values published in paper PMC6422681 (Science signaling, 2018).
Structures can show the parent of a compound that is named as a salt.

Tests used:
CXCR4 [1] = biological target: T1, CXCR4 (Homo sapiens, UniProt P61073); assay: Flow cytometry of CXCL12-stimulated CXCR4 endocytosis in Jurkat cells; type: cell-based; settings: 30 nM CXCL12, antagonist 30 min before
Outline: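 Jurkat cells (1×10^5), serum-starved 6 hours, got vehicle or antagonist 30 min before 30 nM CXCL12. At set times, washed three times in ice-cold PBS/1% BSA, stained 20 min with PE-anti-CXCR4 (4G10 or 12G5) or isotype controls, and fixed in 4% paraformaldehyde. Surface CXCR4 read by flow cytometry against CXCL12 alone. Means ± SD; three experiments in triplicate.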

CXCR4 [2] = biological target: T1, CXCR4; assay: cAMP concentration by ELISA in Jurkat cells; type: cell-based; settings: 100 μM forskolin, 30 nM CXCL12
Outline: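 Jurkat cells (5×10^6), serum-starved 6 hours in RPMI 1640 with penicillin-streptomycin and L-glutamine. Steps: 100 μM forskolin or vehicle 30 min; then vehicle or antagonists 30 min; then 30 nM CXCL12 30 min. cAMP measured in lysates by direct ELISA; relative change calculated. Means ± SD of three independent experiments, six replicates per condition.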

CXCR4 [3] = assay: PRESTO-Tango assay of BA2 recruitment to CXCR4; type: cell-based; settings: HTLA cells, increasing CXCL12 with 1 μM AMD3100 or 10 μM X4-2-6, 1 hour, 37°C
Outline: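 HTLA cells were lipofected with Tango plasmids. After one day they were plated on poly-L-lysine-coated wells and allowed to attach 4 h before treatment with CXCL12 plus vehicle or test compound. Read-out was luminescence after adding a 1:5 mix of Bright-Glo with HBSS/20 mM Hepes and incubating at room temperature.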

CXCR4 [4] = biological target: T1, CXCR4; assay: CXCR4 phosphorylation assay; type: cell-based; settings: Jurkat cells, 1 μM AMD3100 or 10 μM X4-2-6 for 30 min, then 30 nM CXCL12 for 30 min
CXCR4 [5] = biological target: T1, CXCR4; assay: Transwell chemotaxis of Jurkat cells toward CXCL12; type: cell-based; settings: Jurkat cells treated 1 hour with 80 μM dynasore, 30 nM CXCL12
CXCR4 [6] = biological target: T1, CXCR4; assay: Flow cytometry of CXCR4 cell surface expression on Jurkat cells; type: cell-based
Gαi = assay: GTP loading of Gαi; type: cell-based, human; settings: Jurkat cells
CXCR4 [7] = biological target: T1, CXCR4; settings: Jurkat cells, 72 hours, fig. S1
ERK1/2 = ERK1/2 phosphorylation assay; type: cell-based, human; settings: Jurkat cells, 30 nM CXCL12, time points up to 30 min

T1 sequence (P61073 whole entry): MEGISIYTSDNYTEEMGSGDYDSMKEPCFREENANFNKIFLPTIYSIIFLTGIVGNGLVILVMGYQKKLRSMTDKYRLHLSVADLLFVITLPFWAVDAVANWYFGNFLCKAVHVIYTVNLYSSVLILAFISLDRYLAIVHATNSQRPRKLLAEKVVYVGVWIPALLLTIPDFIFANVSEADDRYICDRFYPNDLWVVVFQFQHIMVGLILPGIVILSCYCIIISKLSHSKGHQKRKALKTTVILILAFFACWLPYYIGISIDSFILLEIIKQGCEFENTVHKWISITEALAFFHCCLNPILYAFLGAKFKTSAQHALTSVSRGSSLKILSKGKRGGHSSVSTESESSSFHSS

| Structure (SMILES) | CXCL12-mediated CXCR4 internalization (endocytosis) (CXCR4 [1]) | cAMP amounts in forskolin and CXCL12 treated cells (CXCR4 [2]) | increase of CXCL12 EC50 for BA2 recruitment (CXCR4 [3]) | phosphorylation of Ser324/325 or Ser339 in the C terminus of CXCR4 (CXCR4 [4]) | potency of AMD3100 to inhibit chemotaxis after dynasore treatment (CXCR4 [5]) | CXCR4 cell surface expression after prolonged exposure (CXCR4 [6]; 72 hours, compared to vehicle-treated cells) | amount of Gαi-GTP in CXCL12-treated cells (Gαi) | total CXCR4 protein amount (CXCR4 [7]) | pERK1/2 (Thr202/Tyr204) generation after CXCL12 (ERK1/2) | CXCR4 cell surface expression after dynasore (CXCR4 [6]; 80 μM dynasore for 1 hour, antibody clone 4G10) |
| --- | --- | --- | --- | --- | --- | --- | --- | --- | --- | --- |
| c1cc(CN2CCCNCCNCCCNCC2)ccc1CN1CCCNCCNCCCNCC1 [AMD3100, AMD3100 octahydrochloride hydrate] | inhibited CXCL12-mediated receptor internalization | returned cAMP amounts to those observed in cells treated with forskolin alone | more than 3500 fold | inhibited this posttranslational modification | reduced potency | increased cell surface CXCR4 expression | reduced the amount of Gαi-GTP | increased the total CXCR4 protein amount | inhibited both early and late peaks in pERK1/2 generation | – |
| Nn1cnc2scc(-c3ccc(Cc4ccccc4)cc3)c2c1=O [barbadin] | – | – | – | – | – | – | – | – | increased the early and late peaks in pERK1/2 abundance | – |
| O=C(N/N=C/c1ccc(O)c(O)c1)c1cc2ccccc2cc1O [dynasore] | – | – | – | – | – | – | – | – | – | increased CXCR4 cell surface expression |
